Each block holds one compound with its values, some of them ahead of it.
Experiments:
Solubility versus pH = assay type: physicochemical; conditions: dependence on pH
UGT1A4 = target: T1, UGT1A4 (Homo sapiens, UniProt P22310); assay: UGT substrate / metabolite formation; assay type: in vitro ADME; conditions: generates ZAAD-1006a
T1 sequence (P22310 29-534): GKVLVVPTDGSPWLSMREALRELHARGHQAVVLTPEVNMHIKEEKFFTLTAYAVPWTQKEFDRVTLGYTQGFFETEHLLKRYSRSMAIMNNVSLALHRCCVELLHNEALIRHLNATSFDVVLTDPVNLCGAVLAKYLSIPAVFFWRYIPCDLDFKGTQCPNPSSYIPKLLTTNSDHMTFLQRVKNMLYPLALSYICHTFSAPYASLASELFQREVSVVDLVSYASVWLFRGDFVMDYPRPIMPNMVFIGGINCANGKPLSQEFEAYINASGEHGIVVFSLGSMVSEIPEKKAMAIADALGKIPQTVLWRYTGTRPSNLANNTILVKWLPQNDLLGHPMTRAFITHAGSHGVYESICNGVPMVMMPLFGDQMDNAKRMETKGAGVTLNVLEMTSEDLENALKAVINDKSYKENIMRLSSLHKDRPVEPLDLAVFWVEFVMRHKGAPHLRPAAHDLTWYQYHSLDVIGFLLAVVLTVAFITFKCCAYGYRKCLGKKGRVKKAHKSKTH

OAT1 = target: T2, OAT1 (Homo sapiens, UniProt Q4U2R8); assay: In vitro OAT1 substrate assessment; assay type: in vitro ADME; conditions: in vitro data
T2 sequence (Q4U2R8 1-563): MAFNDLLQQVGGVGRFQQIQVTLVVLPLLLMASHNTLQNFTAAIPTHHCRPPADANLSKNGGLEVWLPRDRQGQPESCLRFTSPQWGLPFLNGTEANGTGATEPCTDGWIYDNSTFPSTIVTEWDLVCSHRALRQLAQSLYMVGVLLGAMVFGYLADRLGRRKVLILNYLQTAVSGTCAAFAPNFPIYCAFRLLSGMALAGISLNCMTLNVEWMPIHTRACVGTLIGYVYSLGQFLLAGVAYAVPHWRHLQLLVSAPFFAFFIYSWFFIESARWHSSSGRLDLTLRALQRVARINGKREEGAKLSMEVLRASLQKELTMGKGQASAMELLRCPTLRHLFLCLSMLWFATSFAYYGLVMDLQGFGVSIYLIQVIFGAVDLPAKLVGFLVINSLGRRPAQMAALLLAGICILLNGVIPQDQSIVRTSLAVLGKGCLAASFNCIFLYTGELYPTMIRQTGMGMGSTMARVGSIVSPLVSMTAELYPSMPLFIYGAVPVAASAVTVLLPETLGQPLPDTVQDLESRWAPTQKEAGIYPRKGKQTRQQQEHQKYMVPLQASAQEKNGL

[1] = Four phase I DDI studies overall; assay type: in vivo, human
Method in brief: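 Across four crossover studies, healthy subjects received a single 600 mg oral dose fasted. Tmax came from plasma LC-MS/MS profiles, with BLQ values set to zero or missing by position. Safety covered adverse events, physical examination, vital signs, 12-lead ECG and laboratory tests. The investigator graded severity and causality. Analysis was descriptive over all subjects dosed at least once.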

Itraconazole = assay type: in vivo, human
Method in brief: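 Healthy adults (18–60 y) in a two-treatment crossover with a 10-day washout. Single 600 mg oral dose given alone or with itraconazole 200 mg oral solution, with overnight fast (at least 8–10 h) and 4 h post-dose fast. Sampling extended to 312 h. Plasma was quantified by validated LC-MS/MS. ANOVA of log-transformed Cmax and AUC∞ gave two-sided 90% CIs of geometric LS mean ratios.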

Esomeprazole = assay type: in vivo, human; conditions: for AUC(0-inf) / Cmax: human, plasma, oral, Geometric LS mean, ANOVA
Method in brief: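 Healthy adults (18–60 y, BMI 18–30 kg/m2) in an open-label randomized two-period crossover with a 10-day washout. Single 600 mg oral dose (3 × 200 mg capsules) alone or with esomeprazole 40 mg, fasted at least 8–10 h plus 4 h post-dose. Plasma was assayed by LC-MS/MS (30–3750 ng/mL). ANOVA on ln Cmax/AUC∞ gave 90% CIs of geometric LS mean ratios.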

[2] = target: cytochrome P450 (CYP) 3A4 (Homo sapiens, UniProt P08684); assay: In vitro metabolism: enzyme responsible; assay type: in vitro ADME; conditions: in vitro studies
Rifampin = assay type: in vivo, human
Method in brief: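 Crossover in healthy adults (18–60 y, BMI 18–30 kg/m2) with a 10-day washout. Single oral 600 mg dose given alone or with rifampin 600 mg (2 × 300 mg capsules), taken with 240 mL water after at least 8–10 h fasting and 4 h further fasting. Plasma was measured by LC-MS/MS (30–3750 ng/mL). ANOVA (treatment, period, sequence, subject within sequence) on log Cmax/AUC∞ gave 90% CIs.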

Probenecid = assay type: in vivo, human
Method in brief: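 Two-treatment crossover in healthy subjects (18–60 y, BMI 18–32 kg/m2) with a 17-day washout. A 600 mg oral capsule dose was given alone or with probenecid 500 mg tablet, after fasting at least 8–10 h and for 4 h post-dose. Plasma was collected through 312 h and measured by LC-MS/MS. Ratios came from ANOVA of ln-transformed Cmax and AUC∞ with 90% CIs.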

CYP3A4 = CYP3A4 (Homo sapiens, UniProt P08684); assay: In vitro mechanism-based inactivation of CYP3A4; assay type: biochemical
[3] = co-administration with probenecid, healthy subjects ref 12; cited from earlier work
[4] = co-administered with itraconazole vs alone
[5] = pexidartinib + itraconazole vs pexidartinib alone
[6] = co-administered with esomeprazole vs alone
[7] = pexidartinib + esomeprazole vs pexidartinib alone
[8] = co-administered with rifampin vs alone
[9] = pexidartinib + rifampin vs pexidartinib alone
[10] = pexidartinib + probenecid vs pexidartinib alone

CYP3A4, sequence (P08684 whole entry): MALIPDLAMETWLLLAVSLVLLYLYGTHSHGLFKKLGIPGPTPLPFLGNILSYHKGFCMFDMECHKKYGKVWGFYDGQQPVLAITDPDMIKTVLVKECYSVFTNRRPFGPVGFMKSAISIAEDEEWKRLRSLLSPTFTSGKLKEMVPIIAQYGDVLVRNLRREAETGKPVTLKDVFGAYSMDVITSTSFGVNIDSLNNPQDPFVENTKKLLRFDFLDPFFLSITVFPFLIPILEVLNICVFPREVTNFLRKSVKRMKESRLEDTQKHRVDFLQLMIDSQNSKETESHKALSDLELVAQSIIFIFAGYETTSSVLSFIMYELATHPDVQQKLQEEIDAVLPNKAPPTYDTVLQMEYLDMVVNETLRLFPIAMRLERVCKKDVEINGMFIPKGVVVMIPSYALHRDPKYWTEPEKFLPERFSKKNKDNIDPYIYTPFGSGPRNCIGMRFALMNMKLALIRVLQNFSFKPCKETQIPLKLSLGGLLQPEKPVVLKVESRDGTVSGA
cytochrome P450 (CYP) 3A4, sequence (P08684 whole entry): as above

solubility (Solubility versus pH): decreases as pH increases
UGT1A4 substrate (UGT1A4): substrate of the UGT1A4 enzyme
substrate for OAT1 (OAT1): not a substrate for OAT1
Tmax ([1]; human, plasma, oral): 2 to 3 h
increase in AUC∞ (Itraconazole; [4]): ~73%
increase in Cmax (Itraconazole; [4]): approximately 48%
AUC∞, Geometric LS mean ratio (90% CI) (Itraconazole; [5]): 173.0 (160.7–186.3) %
Cmax, Geometric LS mean ratio (90% CI) (Itraconazole; [5]): 148.3 (127.8–172.0) %
decrease in AUC∞ (Esomeprazole; [6]): ~47%
decrease in Cmax (Esomeprazole; [6]): approximately 55%
AUC(0-inf) (Esomeprazole; 600 mg, pexidartinib alone): 104000 ng·h/mL
Cmax (Esomeprazole; 600 mg, pexidartinib alone): 6430 ng/mL
AUC(0-inf) (Esomeprazole; pexidartinib + esomeprazole): 55400 ng·h/mL
Cmax (Esomeprazole; pexidartinib + esomeprazole): 2920 ng/mL
AUC∞, Geometric LS mean ratio (90% CI) (Esomeprazole; [7]): 53.1 (47.4–59.3) %
Cmax, Geometric LS mean ratio (90% CI) (Esomeprazole; [7]): 45.4 (36.8–55.9) %
decrease in AUC∞ (Rifampin; [8]): ~63%
decrease in Cmax (Rifampin; [8]): approximately 33%
AUC∞, Geometric LS mean ratio (90% CI) (Rifampin; [9]): 37.0 (30.6–44.8) %
Cmax, Geometric LS mean ratio (90% CI) (Rifampin; [9]): 67.1 (53.1–84.8) %
effect on Cmax (Probenecid; co-administered with probenecid vs alone): unchanged
AUC∞, Geometric LS mean ratio (90% CI) (Probenecid; [10]): 159.8 (143.4–178.0) %
Cmax, Geometric LS mean ratio (90% CI) (Probenecid; [10]): 105.8 (92.4–121.0) %
KI (inactivation) (CYP3A4): 4.01 µM
kinact (CYP3A4): 0.000377 s⁻¹
Compound: FC(F)(F)c1ccc(CNc2ccc(Cc3c[nH]c4ncc(Cl)cc34)cn2)cn1 [Pexidartinib]
severity of treatment-emergent adverse events (TEAEs) ([1]; all four studies): grade 1 or 2
subjects who experienced a TEAE (Itraconazole; N = 16): nine
subjects with TEAE assessed as related to the study drug (Itraconazole; pexidartinib or itraconazole): seven
enzyme responsible for metabolism [2]: cytochrome P450 (CYP) 3A4 as the main enzyme
subjects who experienced a TEAE (Rifampin; grade 1 diarrhea): single
subjects who experienced a TEAE (Probenecid; N = 16): Eight
subjects with TEAE considered study drug related (Probenecid; in vivo): four

Compound: CCCc1nc(C(C)(C)O)c(C(=O)O)n1Cc1ccc(-c2ccccc2-c2nnn[nH]2)cc1 [olmesartan]
increase in AUC [3]: approximately 50%
